Screening data deposited in PubChem BioAssay by Johns Hopkins Ion Channel Center.
TRPC4 block: inhibitors of mouse TRPC4 channel, primary screen, Fluo4 calcium, HEK293 TRPC4beta/mu-opioid cells. Short transient receptor potential channel 4 (Mus musculus), Q9QUQ5. DAMGO-evoked Fluo4 calcium flux; stronger effect = lower value. B-score at 10 µM. actives 0.39% (n = 300,000). AID 2247, 2010;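 active means B-score over 3 SD under the library average, no early fluorescence shift, positive overall ratio signal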
Target sequence (Q9QUQ5 whole entry, looked up): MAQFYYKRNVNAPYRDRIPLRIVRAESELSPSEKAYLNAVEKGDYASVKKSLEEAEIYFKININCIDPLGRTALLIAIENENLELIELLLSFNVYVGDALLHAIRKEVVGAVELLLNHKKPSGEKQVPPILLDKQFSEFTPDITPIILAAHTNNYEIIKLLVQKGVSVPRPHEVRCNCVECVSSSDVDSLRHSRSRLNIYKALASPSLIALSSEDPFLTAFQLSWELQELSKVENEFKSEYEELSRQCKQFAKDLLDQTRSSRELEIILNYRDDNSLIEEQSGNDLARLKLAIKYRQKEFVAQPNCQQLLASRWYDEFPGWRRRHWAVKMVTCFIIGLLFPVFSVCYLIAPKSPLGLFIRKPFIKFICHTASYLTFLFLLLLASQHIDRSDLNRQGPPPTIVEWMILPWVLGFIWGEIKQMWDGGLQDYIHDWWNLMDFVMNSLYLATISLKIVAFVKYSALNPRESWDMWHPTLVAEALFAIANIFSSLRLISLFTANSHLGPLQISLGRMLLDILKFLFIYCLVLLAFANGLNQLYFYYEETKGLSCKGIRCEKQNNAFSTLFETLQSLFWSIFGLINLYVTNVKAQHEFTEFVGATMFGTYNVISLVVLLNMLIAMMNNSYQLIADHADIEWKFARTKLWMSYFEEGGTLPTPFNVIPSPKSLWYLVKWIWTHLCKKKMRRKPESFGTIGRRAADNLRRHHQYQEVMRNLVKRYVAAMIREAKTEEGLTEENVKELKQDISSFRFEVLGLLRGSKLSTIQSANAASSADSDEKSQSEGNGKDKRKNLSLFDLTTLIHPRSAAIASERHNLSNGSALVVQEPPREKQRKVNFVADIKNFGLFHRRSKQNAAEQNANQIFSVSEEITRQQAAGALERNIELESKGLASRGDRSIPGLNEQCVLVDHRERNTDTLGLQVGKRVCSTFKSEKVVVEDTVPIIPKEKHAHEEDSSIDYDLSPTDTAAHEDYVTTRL
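Signal: kinetic Fluo4 fluorescence imaging of calcium influx. Material: stable TRPC4beta/mu-opioid receptor HEK293 cells. Probe or stimulus: DAMGO in two steps, submaximal then maximal.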
TRPC6 act: mouse TRPC6 channel activators, primary screen, cell-based, HEK293, membrane potential dye; HEK293-TRPC6 membrane potential dye fluorescence; stronger effect = higher value; B-score at 10 µM; actives 0.13% (n = 310,000); AID 2550, 2010;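 active means B-score of the integrated fluorescence ratio above library mean plus 3 SD, and starting fluorescence ratio within library mean plus 5 SD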;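 further: higher score means more depolarization so channel activation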
TRPC4 potent: positive allosteric modulators of TRPC4, primary screen, cell-based, mouse TRPC4beta, HEK293 mu-opioid, Fluo-4 calcium; Short transient receptor potential channel 4 (Mus musculus), Q9QUQ5; DAMGO EC20, Fluo-4 Ca2+ flux; stronger effect = higher value; B-score at 10 µM; actives 0.42% (n = 310,000); AID 2227, 2009;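 active means B-score of calcium response area above 5 SD of library B-scores, with initial fluorescence ratio within 5 SD of library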
TRPC4 agonist: activators of mouse TRPC4 channel, primary screen, Fluo4 calcium, HEK293 TRPC4beta/mu-opioid cells. actives 0.49% (n = 310,000). AID 2237, 2010. Fluo4 calcium fluorescence; stronger effect = higher value. B-score at 10 µM;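 active means B-score above 5 SD of library B-scores, and initial fluorescence ratio not above library mean plus 5 SD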;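 further: positive B-score marks a calcium rise read as TRPC4 activation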
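Assay system: HEK293 cells stably co-expressing mouse TRPC4beta and mu-opioid receptor / Timing: Fluo4 dye loading 45 min at room temperature, 110 s recording / Signal: Fluo4 calcium-sensitive dye fluorescence, kinetic, 1 Hz baseline / Read-out: integrated baseline-normalised fluorescence ratio, converted to per-well B score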
Kir21 block: inhibitors of mouse Kir2.1 inward-rectifier potassium channel; Inward rectifier potassium channel 2 (Mus musculus), P35561; HEK293-Kir2.1, FluxOR thallium flux fluorescence; stronger effect = lower value; B-score at 10 µM; actives 0.85% (n = 310,000); AID 1672, 2009;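 active means fluorescence ratio B-score at or below minus 3 SD of library scores, with starting-brightness B-score within 2 SD, cut at about -4.2 in these data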;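 further: channel flux triggered by added potassium and thallium sulfate stimulus; B-score of peak minus minimum fluorescence over baseline after thallium stimulus; more negative B-score means stronger Kir2.1 block with less thallium influx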
TRPC6 inh: mouse TRPC6 channel inhibitors, primary screen, cell-based, HEK293, membrane potential dye | ACh-evoked depolarization; stronger effect = lower value | B-score at 10 µM | AID 2553, 2010 | Short transient receptor potential channel 6 (Mus musculus), Q61143 | actives 1.1% (n = 310,000);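 active means B-score under library mean minus 3 SD, initial fluorescence not abnormally high, positive integrated signal ratio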;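 further: B-score derived from integrated fluorescence ratio over the kinetic read; more negative B-score means stronger inhibition of depolarization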
TRPC4 sel inh 2: second selectivity test of TRPC6 inhibitors: effect on mouse TRPC4; AID 2776; HEK293 TRPC4/MOR, membrane potential dye fluorescence; channel activated by saturating DAMGO dose; actives 42% (n = 920); inhibition, % at 10 µM; shares compounds with TRPC6 inh;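 active means compounds whose fluorescence signal differed from control wells by over 3 SD, either direction, in both duplicate plates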
TRPC4 spec: mouse TRPC4 modulation by TRPC6 hits, confirmation, selectivity assay for TRPC6 inhibitor project, cell-based, HEK293 TRPC4/mu-opioid, membrane potential dye. shares compounds with TRPC6 inh. membrane potential fluorescence. activity change, negative = inhibition, % at 10 µM. actives 61% (n = 920). AID 2777, 2010;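 active means rise or fall in signal beyond 3 SD of buffer-only wells in both replicate plates, either sign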;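 further: integrated kinetic ratio of fluorescence range over baseline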
HEK293 MPD ctr 2-1: nonspecific membrane potential effects, parental HEK293, confirmation, counter-screen for TRPC6 inhibitor project, cell-based, second counter screen; shares compounds with TRPC6 inh; parental HEK293 membrane potential dye fluorescence; maximal acetylcholine challenge after compound addition; signal change vs control, % at 10 µM; actives 31% (n = 920); AID 2779, 2010;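 active means membrane potential signal moving either way by over 3 SD of the maximum-effect control, in both duplicate plates, meaning non-specific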
HEK293 MPD ctr-1: membrane potential modulation in parental HEK293, confirmation, counter-screen for TRPC6 inhibitor project, cell-based; shares compounds with TRPC6 inh; parental HEK293 membrane potential dye fluorescence; membrane potential signal change, % at 10 µM; actives 60% (n = 920);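 active means membrane potential signal shifting up or down by more than 3 SD of buffer-only wells, on both duplicate plates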
HEK293 MPD ctr-2: parental HEK293 membrane potential modulation, confirmation, counter-screen for TRPC6 modulator project, cell-based; shares compounds with TRPC6 inh; membrane potential dye fluorescence; membrane potential signal change, % at 10 µM; actives 51% (n = 2,400); AID 488924, 2010;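 active means membrane potential signal moves up or down beyond 5 SD from buffer-only wells, on both duplicate plates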
HEK293 MPD ctr 2-2: second check of TRPC6 modulator effects in parental HEK293 cells; shares compounds with TRPC6 inh; membrane potential dye fluorescence; after compound, maximal acetylcholine stimulation; inhibition, % at 10 µM; actives 14% (n = 2,400); AID 488926;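 active means membrane potential signal drops by more than 5 SD from the mean control signal, in both duplicate plates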
TRPC4/MOR mod: TRPC4 modulation by TRPC6 hit compounds, confirmation, selectivity assay for TRPC6 modulator project, cell-based, HEK293 TRPC4/mu-opioid, membrane potential dye, mouse. shares compounds with TRPC6 inh. membrane potential fluorescence. percent change from control (negative = decrease, positive = increase), % at 10 µM. actives 69% (n = 2,400). AID 488927, 2010;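 active means membrane potential signal moved up or down beyond 5 SD of buffer control wells, in both duplicate plates, actives on both sides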
TRPC4 ctr inh 2: second check of whether TRPC6 modulators also affect mouse TRPC4; shares compounds with TRPC6 inh; HEK293 TRPC4/mu-opioid, membrane potential dye fluorescence; stimulated with maximal-effect DAMGO; inhibition, % at 10 µM; actives 55% (n = 2,400);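 active means drop in membrane potential signal beyond 5 SD of the control wells in both duplicate plates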;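 further: TRPC4 counter screen for TRPC6 hits run under conditions tuned for TRPC6 not TRPC4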
TRPC6 block conf: mouse TRPC6 channel inhibitors, confirmation, HEK293 cells, membrane potential dye, duplicate | shares compounds with TRPC6 inh | ACh-evoked depolarization | inhibition, % at 10 µM | actives 43% (n = 3,300) | AID 488960, 2010;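 active means fluorescence ratio falls more than 5 SD below the full-stimulation control mean, in both duplicate runs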;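 further: integrated fluorescence ratio of peak minus minimum over baseline after agonist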
TRPC6 act confirm: mouse TRPC6 channel activators, confirmation, HEK293 cells, membrane potential dye, duplicate; HEK293-TRPC6 membrane potential dye fluorescence, FDSS; shares compounds with TRPC6 inh; activation, % at 10 µM; actives 11% (n = 2,800);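 active means ratio signal rise beyond 5 SD above unstimulated control wells' mean, seen in both duplicate runs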
Each line names hits and unclear results; the compound was inactive in the other large screens (follow-up assays come after a bar, where shown). Hits are enriched below; roughly 2.9% of the tested compounds scored in any of these assays.

Cc1cccnc1Oc1ncccc1N	none
COCC(C)NC(=O)Cc1ccc(Cl)cc1 (stereo not drawn)	none
CN(C(=S)NC(=O)c1ccccc1)C1CCCCC1	none
CCOCCCn1c(=NC(=O)c2cccs2)c(C#N)cc2c(=O)n3cccc(C)c3nc21	none
COCC(=O)Nc1ncc(S(=O)(=O)c2ccc([N+](=O)[O-])cc2)s1	none
c1ccc(C[n+]2cccc3c4ccccc4ccc32)cc1	TRPC6 inh -9.66 | HEK293 MPD ctr-2 -274.5% | HEK293 MPD ctr 2-2 71.0% | TRPC4/MOR mod -46.0% | TRPC4 ctr inh 2 64.5% | TRPC6 block conf 68.5% | TRPC6 act confirm inactive
COCCSc1nc2sc3c(c2c(=O)n1-c1ccccc1)CCN(C)C3	TRPC6 inh -7.5 | HEK293 MPD ctr-2 -108% | HEK293 MPD ctr 2-2 inactive | TRPC4/MOR mod -22% | TRPC4 ctr inh 2 inactive | TRPC6 block conf inactive | TRPC6 act confirm inactive
COc1ccc(S(=O)(=O)N2CCc3cc(OC)c(OC)cc3C2)cc1	TRPC6 inh -7.1 | TRPC4 sel inh 2 inactive | TRPC4 spec inactive | HEK293 MPD ctr 2-1 inactive | HEK293 MPD ctr-1 inactive | TRPC6 block conf inactive | TRPC6 act confirm inactive
Cc1nn(-c2ccccc2)c(N2CCCC2)c1/C=N/Nc1ccc(S(N)(=O)=O)cc1[N+](=O)[O-]	TRPC6 inh -5.5 | HEK293 MPD ctr-2 inactive | HEK293 MPD ctr 2-2 inactive | TRPC4/MOR mod -10% | TRPC4 ctr inh 2 54% | TRPC6 block conf inactive | TRPC6 act confirm inactive
CCOC(=O)CSc1nc2sc3c(c2c(=O)n1C1CCCCC1)CCN(C)C3	TRPC6 inh -5.6 | HEK293 MPD ctr-2 inactive | HEK293 MPD ctr 2-2 inactive | TRPC4/MOR mod 8.0% | TRPC4 ctr inh 2 46% | TRPC6 block conf inactive | TRPC6 act confirm inactive
CC(C)(C)NCc1ccccc1OCc1cccs1	TRPC4 block -7, TRPC6 inh -9.81 | TRPC4 sel inh 2 31.0% | TRPC4 spec 38.3% | HEK293 MPD ctr 2-1 -19.5% | HEK293 MPD ctr-1 20.6% | TRPC6 block conf 88.9%
COC(=O)Cc1cc(C)cc2c(=O)cc(-c3ccoc3)oc12	none
CCCC(=O)Nc1ccc(NC(=O)c2ccccn2)cn1	none
COCCn1c(SCC(=O)N(C(C)C)C(C)C)nnc1-c1cc2ccccc2cc1O	TRPC6 inh -5.1 | HEK293 MPD ctr-2 inactive | HEK293 MPD ctr 2-2 inactive | TRPC4/MOR mod inactive | TRPC4 ctr inh 2 inactive | TRPC6 block conf 42%
CC(C)n1cnc2c(N(C)c3ccccc3)nc(N(CCN(C)C)Cc3ccccc3)nc21	TRPC4 agonist 110, Kir21 block -6.8, TRPC6 inh -5.8 | HEK293 MPD ctr-2 87% | HEK293 MPD ctr 2-2 inactive | TRPC4/MOR mod 40% | TRPC4 ctr inh 2 96% | TRPC6 block conf 48% | TRPC6 act confirm inactive
O=C(COc1ccc2ccccc2c1CN1CCOCC1)N1CCc2ccccc21	TRPC6 inh -7.2 | TRPC4 sel inh 2 26% | TRPC4 spec inactive | HEK293 MPD ctr 2-1 inactive | HEK293 MPD ctr-1 1.3% | TRPC6 block conf 88% | TRPC6 act confirm inactive
CCC(=O)Oc1ccc2ccccc2c1CNC(=O)c1ccccc1	none
CCCCCCCNC(=O)C1(CC2CC(c3ccc(Cl)cc3)=NO2)CCN(C(=O)Cc2ccc(F)cc2)CC1 (stereo not drawn)	none
CC(NC(=O)c1cccs1)c1n[nH]c(=S)n1C (stereo not drawn)	none
Cc1ccccc1-n1nc(C(=O)c2cccs2)cc(-c2nc3ccccc3[nH]2)c1=N	TRPC6 inh -11 | TRPC4 sel inh 2 66% | TRPC4 spec -9.6% | HEK293 MPD ctr 2-1 inactive | HEK293 MPD ctr-1 inactive | TRPC6 block conf inactive | TRPC6 act confirm inactive
O=C(/C=C\c1ccccc1OC(=O)c1ccccc1F)c1cc2ccccc2o1	TRPC6 inh -7.1 | TRPC4 sel inh 2 inactive | TRPC4 spec inactive | HEK293 MPD ctr 2-1 inactive | HEK293 MPD ctr-1 inactive | TRPC6 block conf inactive | TRPC6 act confirm inactive
